{"source": "ChEMBL document CHEMBL3414458", "about": "“Discovery of novel 2,5-dioxoimidazolidine-based P2X(7) receptor antagonists as constrained analogues of KN62” (J Med Chem, 2015)", "key": {"[1]": {"molecular_target": "T1, P2X purinoceptor 7 (Homo sapiens, UniProt Q99572)", "T1 sequence (Q99572 whole entry)": "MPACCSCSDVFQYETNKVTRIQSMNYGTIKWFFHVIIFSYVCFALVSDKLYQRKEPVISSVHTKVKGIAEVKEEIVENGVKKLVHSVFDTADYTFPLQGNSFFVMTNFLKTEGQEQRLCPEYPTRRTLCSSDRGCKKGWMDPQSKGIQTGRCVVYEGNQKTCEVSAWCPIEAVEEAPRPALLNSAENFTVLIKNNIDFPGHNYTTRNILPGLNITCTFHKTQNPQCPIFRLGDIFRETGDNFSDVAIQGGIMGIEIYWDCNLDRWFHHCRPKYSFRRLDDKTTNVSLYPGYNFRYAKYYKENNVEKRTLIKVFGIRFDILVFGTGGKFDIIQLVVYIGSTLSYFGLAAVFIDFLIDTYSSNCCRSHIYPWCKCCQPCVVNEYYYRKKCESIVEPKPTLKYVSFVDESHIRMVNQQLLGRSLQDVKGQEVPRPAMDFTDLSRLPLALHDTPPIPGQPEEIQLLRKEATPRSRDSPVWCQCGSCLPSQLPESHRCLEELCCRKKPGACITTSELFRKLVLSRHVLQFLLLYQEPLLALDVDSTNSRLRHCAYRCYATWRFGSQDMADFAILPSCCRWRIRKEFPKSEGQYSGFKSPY", "experiment": "Antagonist activity at human P2X7 receptor"}, "[2]": {"molecular_target": "T2, P2X purinoceptor 7 (Mus musculus, UniProt Q9Z1M0)", "T2 sequence (Q9Z1M0 whole entry)": "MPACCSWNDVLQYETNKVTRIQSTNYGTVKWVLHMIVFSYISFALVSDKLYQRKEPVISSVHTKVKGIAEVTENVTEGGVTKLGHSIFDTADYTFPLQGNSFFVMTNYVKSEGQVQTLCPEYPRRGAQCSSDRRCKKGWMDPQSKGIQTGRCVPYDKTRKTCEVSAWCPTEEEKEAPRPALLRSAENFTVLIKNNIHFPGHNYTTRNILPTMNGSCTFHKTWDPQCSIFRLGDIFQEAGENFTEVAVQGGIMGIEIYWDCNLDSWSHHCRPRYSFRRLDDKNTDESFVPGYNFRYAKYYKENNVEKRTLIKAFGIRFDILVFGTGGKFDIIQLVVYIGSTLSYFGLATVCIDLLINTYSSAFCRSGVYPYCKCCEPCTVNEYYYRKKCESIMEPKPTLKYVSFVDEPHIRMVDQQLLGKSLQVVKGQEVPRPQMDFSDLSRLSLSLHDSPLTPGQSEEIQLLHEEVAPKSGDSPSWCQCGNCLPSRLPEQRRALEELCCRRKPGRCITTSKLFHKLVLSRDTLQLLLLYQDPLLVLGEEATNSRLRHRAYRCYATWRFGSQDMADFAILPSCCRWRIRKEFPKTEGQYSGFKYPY", "experiment": "Antagonist activity at P2X7 receptor in LPS-primed mouse J774.A1 cells assessed as inhibition of ATP-induced IL-1beta release after 30 mins by ELISA", "type": "cell-based", "summary_of_the_method": "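J774.A1 mouse cells stimulated with 5 mM ATP; IL-1β release measured, with IC50 taken from concentration-response data.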"}, "[3]": {"molecular_target": "T3, P2X purinoceptor 7 (Rattus norvegicus) (UniProt Q64663)", "T3 sequence (whole entry)": "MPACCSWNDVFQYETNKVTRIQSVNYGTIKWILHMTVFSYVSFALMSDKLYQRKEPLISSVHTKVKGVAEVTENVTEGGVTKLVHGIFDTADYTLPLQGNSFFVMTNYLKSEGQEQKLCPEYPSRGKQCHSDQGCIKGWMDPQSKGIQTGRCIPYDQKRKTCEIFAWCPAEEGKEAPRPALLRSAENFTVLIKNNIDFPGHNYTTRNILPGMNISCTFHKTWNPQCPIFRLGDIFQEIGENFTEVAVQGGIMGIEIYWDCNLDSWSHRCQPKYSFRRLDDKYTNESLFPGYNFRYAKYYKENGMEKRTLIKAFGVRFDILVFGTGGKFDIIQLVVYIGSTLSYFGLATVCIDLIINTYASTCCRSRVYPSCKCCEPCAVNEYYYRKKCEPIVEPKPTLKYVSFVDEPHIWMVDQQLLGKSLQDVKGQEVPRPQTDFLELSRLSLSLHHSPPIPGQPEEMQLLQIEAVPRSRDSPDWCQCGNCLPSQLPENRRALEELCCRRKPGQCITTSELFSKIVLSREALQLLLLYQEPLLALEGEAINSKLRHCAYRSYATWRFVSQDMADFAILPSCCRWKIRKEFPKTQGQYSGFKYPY", "experiment": "Antagonist activity at P2X7 receptor in neuropathic rat dorsal horn assessed as inhibition of long term potentiation-induced neropathic pain at 20 uM relative to control", "conditions": "Dorsal horn of spinal cord", "summary_of_the_method": "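Ex vivo spinal cord preparation: LTP-induced pain signalling recorded in the dorsal horn of neuropathic rats. Pregabalin served as the positive control.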"}, "[4]": {"experiment": "Terminal half life in rat at 20 mg/kg, iv", "type": "ADME, organism-based", "set-up": "dose 20 mg/kg, route intravenous", "conditions": "in vivo, read-out: beta t1/2", "summary_of_the_method": "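Rats dosed intravenously; mean terminal half-life was derived from the plasma concentration decline.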"}, "[5]": {"experiment": "Cmax in rat at 10 mg/kg, ip", "type": "ADME, organism-based", "set-up": "dose 10 mg/kg, route intraperitoneal", "conditions": "in vivo", "summary_of_the_method": "(§1)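 Rats dosed 10 mg/kg intraperitoneally; plasma concentrations were measured, and absolute bioavailability was calculated relative to intravenous dosing.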"}, "[6]": {"experiment": "AUClast in rat at 10 mg/kg, ip", "type": "ADME, organism-based", "set-up": "time 0 - last, dose 10 mg/kg, route intraperitoneal", "conditions": "plasma", "summary_of_the_method": "(§2)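 Rats were dosed with the test agent intraperitoneally or by intravenous injection. Drug levels were followed in plasma over time after dosing. Intravenous and intraperitoneal exposures were compared to give absolute bioavailability.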"}, "[7]": {"experiment": "Half life in rat at 10 mg/kg, ip", "type": "ADME, organism-based", "set-up": "dose 10 mg/kg, route intraperitoneal", "conditions": "in vivo"}, "[8]": {"experiment": "Bioavailability in rat at 10 mg/kg, ip", "type": "ADME, organism-based", "conditions": "in vivo", "summary_of_the_method": "as §1"}, "[9]": {"molecular_target": "T1, P2X purinoceptor 7", "experiment": "Antagonist activity at P2X7 receptor in LPS/IFN-gamma-differentiated human THP1 cells assessed as inhibition of BzATP-induced IL-1beta release preincubated for 30 mins followed by BzATP induction measured after 30 mins by ELISA", "type": "cell-based, THP-1", "summary_of_the_method": "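Human THP-1 monocytes, LPS-primed, stimulated with BzATP; IL-1β release measured by ELISA. Active compounds were screened at 1 µM, and full concentration-response curves were run to obtain IC50.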"}, "[10]": {"molecular_target": "T1, P2X purinoceptor 7", "experiment": "Antagonist activity at recombinant human P2X7 receptor expressed in HEK293 cells assessed as inhibition of BzATP-induced intracellular ethidium bromide uptake after 2 hrs by fluorescence assay", "type": "cell-based", "summary_of_the_method": "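Human HEK293 cells stably expressing recombinant human P2X7; ethidium accumulation stimulated by BzATP was measured.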"}, "[11]": {"experiment": "AUClast in rat at 20 mg/kg, iv", "type": "ADME, organism-based", "set-up": "time 0 - last, dose 20 mg/kg, route intravenous", "conditions": "plasma", "summary_of_the_method": "as §2"}, "[12]": {"molecular_target": "T4, P2X purinoceptor 7 (Homo sapiens) (UniProt Q99572)", "T4 sequence (whole entry)": "T1 sequence (Q99572 whole entry)", "experiment": "Antagonist activity at recombinant human P2X7 receptor expressed in HEK293 cells assessed as inhibition of BzATP-induced intracellular ethidium bromide uptake at 10 uM after 2 hrs by fluorescence assay", "type": "cell-based"}}, "data": [{"smiles": "O=C([C@@H]1Cc2ccc(OS(=O)(=O)c3cccc4cnccc34)cc2CN1S(=O)(=O)c1cccc2cnccc12)N1CCN(c2ccccc2)CC1", "values": [{"measurement": "IC50", "setting": "[1]", "result": "< 1000", "unit": "nM"}]}, {"smiles": "CC(C)(C)OC(=O)N1CCN(C(=O)[C@H](Cc2ccc(OS(=O)(=O)c3cccc4cnccc34)cc2)NS(=O)(=O)c2cccc3cnccc23)CC1", "values": [{"measurement": "IC50", "setting": "[1]", "result": 41, "unit": "nM"}]}, {"smiles": "O=C(NCC12CC3CC(CC(C3)C1)C2)c1cc(CCCNCCCO)ccc1Cl", "values": [{"measurement": "IC50", "setting": "[2]", "result": "> 60000", "unit": "nM"}]}, {"smiles": "O=C(N[C@@H](Cc1ccc(OS(=O)(=O)c2ccc([N+](=O)[O-])cc2)cc1)C(=O)N1CCN(C(=O)c2ccccc2)CC1)OCc1ccccc1", "values": [{"measurement": "IC50", "setting": "[1]", "result": 34, "unit": "nM"}]}, {"smiles": "CC(C)C[C@H](CN)CC(=O)O", "values": [{"measurement": "inhibition", "setting": "[3]", "result": 31, "unit": "%"}]}, {"smiles": "O=C1NC(=O)N(C2CCN(C(=O)c3ccc(Cl)c(C(F)(F)F)c3)CC2)C1Cc1ccc(OS(=O)(=O)c2cccc3cnccc23)cc1", "note": "(racemic)", "values": [{"measurement": "IC50", "setting": "[2]", "result": 11800, "unit": "nM"}, {"measurement": "half-life", "setting": "[4]", "result": 1.29, "unit": "h"}, {"measurement": "Cmax", "setting": "[5]", "result": 400, "unit": "ng/mL"}, {"measurement": "AUC(0-t)", "setting": "[6]", "result": 1520, "unit": "ng·h/mL"}, {"measurement": "half-life", "setting": "[7]", "result": 2.15, "unit": "h"}, {"measurement": "bioavailability", "setting": "[8]", "result": 86, "unit": "%"}, {"measurement": "IC50", "setting": "[9]", "result": 50, "unit": "nM"}, {"measurement": "IC50", "setting": "[10]", "result": 70, "unit": "nM"}, {"measurement": "AUC(0-t)", "setting": "[11]", "result": 3530, "unit": "ng·h/mL"}]}, {"smiles": "O=C1NC(=O)N(C2CCN(C(=O)CC34CC5CC(CC(C5)C3)C4)CC2)C1c1ccc(OS(=O)(=O)c2cccc3cnccc23)cc1", "note": "(racemic)", "values": [{"measurement": "inhibition", "setting": "[12]", "result": 46, "unit": "%"}]}, {"smiles": "O=C1NC(=O)N(C2CCN(C(=O)c3ccc(Cl)c(C(F)(F)F)c3)CC2)C1c1ccc(OS(=O)(=O)c2cccc3cnccc23)cc1", "note": "(racemic)", "values": [{"measurement": "inhibition", "setting": "[12]", "result": 30, "unit": "%"}]}]}
